22 compounds from ChEMBL document CHEMBL1641380, “Novel tetrahydropyrido[3,2-c]pyrroles as 5-HT(7) antagonists” (Bioorg Med Chem Lett, 2011) can be followed below.

In data set [1] the target is 5-hydroxytryptamine receptor 7 (Rattus norvegicus, UniProt P32305). The data set is described as follows: Displacement of [3H]5-CT from rat recombinant 5HT7 receptor expressed in HEK293 cells after 60 mins. The class given is cell-based. An outline of the steps:
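Membranes from HEK-293 cells stably expressing rat 5-HT7 incubated 60 min at room temperature with 1 nM [3H]5-CT and increasing test compound; rapid filtration, radioactivity counted. IC50 from nonlinear sigmoidal fits, Ki by Cheng-Prusoff. Means of three experiments in triplicate, SEM; final DMSO ≤0.4%.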

The target of data set [2] is 5-hydroxytryptamine receptor 7 (Homo sapiens, UniProt P34969). The experiment in a line: Binding affinity to 5HT7 receptor.
The target in data set [3] is 5-hydroxytryptamine receptor 7 (Rattus norvegicus) (UniProt P32305). The data set is described as follows: Antagonist activity at rat recombinant 5HT7 receptor expressed in HEK293 cells assessed as decrease of 5-CT-induced increase of cAMP level after 20 mins by competitive immunoassay. A general note: Cyclic AMP is a second messenger, typically raised through Gs and lowered through Gi signalling.

Another data set deals with Rattus norvegicus. The data set is described as follows: Inhibition of 5-CT-induced hypothermia in rat at 10 mg/kg, ip. The arrangement: dose 10 mg/kg. The class given is functional, organism-based. An outline of the steps:
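Conscious rats given test compound intraperitoneally at 10 mg/kg; antagonism of hypothermia induced by the 5-HT7 agonist 5-CT assessed.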

Data set [4] is described as follows: Drug level in rat plasma at 10 mg/kg, ip after 1 hr. The class given is ADME, organism-based. The note with it: read-out: Drug uptake. Further details: dose 10 mg/kg, route intraperitoneal. An outline of the steps: (§1)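 Rats dosed 10 mg/kg intraperitoneally; brain and plasma compound concentrations measured 1 h after dosing.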
The nature of data set [5]: Binding affinity to adrenergic alpha1 receptor.
Data set [6] can be described thus: Drug level in rat brain at 10 mg/kg, ip after 1 hr. It counts as ADME, organism-based. Further details: dose 10 mg/kg, route intraperitoneal. The note with it: read-out: Drug uptake. An outline of the steps:
as §1

Activity calls are given as the source filed them. The rule behind the calls is not given here.

Sequence of 5-hydroxytryptamine receptor 7 (Rattus norvegicus, UniProt P32305) (P32305 whole entry): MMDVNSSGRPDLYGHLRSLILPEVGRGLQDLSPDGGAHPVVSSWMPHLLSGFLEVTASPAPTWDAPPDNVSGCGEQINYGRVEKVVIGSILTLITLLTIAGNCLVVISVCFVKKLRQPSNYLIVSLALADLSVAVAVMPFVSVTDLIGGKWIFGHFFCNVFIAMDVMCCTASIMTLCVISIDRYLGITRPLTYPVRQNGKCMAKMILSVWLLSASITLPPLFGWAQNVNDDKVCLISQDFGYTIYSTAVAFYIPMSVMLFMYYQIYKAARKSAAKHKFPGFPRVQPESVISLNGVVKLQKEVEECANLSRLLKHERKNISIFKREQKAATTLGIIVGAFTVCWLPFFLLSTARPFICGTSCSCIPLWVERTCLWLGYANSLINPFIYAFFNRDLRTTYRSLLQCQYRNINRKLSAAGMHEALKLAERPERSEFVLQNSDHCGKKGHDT
Sequence of 5-hydroxytryptamine receptor 7 (Rattus norvegicus) (P32305 whole entry): as above
Sequence of 5-hydroxytryptamine receptor 7 (Homo sapiens, UniProt P34969) (P34969 whole entry): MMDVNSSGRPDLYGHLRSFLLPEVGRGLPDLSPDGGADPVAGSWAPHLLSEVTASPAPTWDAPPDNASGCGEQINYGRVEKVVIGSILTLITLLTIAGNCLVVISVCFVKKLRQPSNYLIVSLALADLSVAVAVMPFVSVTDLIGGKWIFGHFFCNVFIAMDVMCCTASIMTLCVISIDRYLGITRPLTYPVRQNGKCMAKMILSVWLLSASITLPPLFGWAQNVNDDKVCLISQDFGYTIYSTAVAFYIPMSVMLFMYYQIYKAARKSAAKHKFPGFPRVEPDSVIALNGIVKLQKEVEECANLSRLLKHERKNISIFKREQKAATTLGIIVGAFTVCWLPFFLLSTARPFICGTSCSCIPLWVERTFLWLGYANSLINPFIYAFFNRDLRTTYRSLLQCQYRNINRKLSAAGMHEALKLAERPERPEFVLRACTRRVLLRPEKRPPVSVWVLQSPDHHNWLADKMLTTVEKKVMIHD

By Ki is commonly meant a dissociation constant, usually derived from enzyme kinetics or from competition with a known ligand. On to `Clc1ccc(-c2cn(Cc3cccc(Cl)c3)c3c2CNCC3)cc1`, for which the Ki in data set [1] is 533 nM.
In data set [2], `Clc1ccc(-c2nn(Cc3ccccc3)c3c2CNCC3)cc1` had a Ki of 14 nM.
On to `FC(F)(F)c1ccc(-c2cn(Cc3ccccc3)c3c2CNCC3)cc1`, for which the inhibition constant (Ki) in data set [1] amounted to 167 nM.
The term pKb denotes −log10 of the Kb, conventionally taken in molar units. In the case of `c1ccc(Cn2cc(-c3ccccc3)c3c2CCNC3)cc1`, the pKb in data set [3] came out at 6.7. The Ki in data set [1] was determined as 220 nM.
`Clc1ccc(Cn2cc(-c3ccccc3)c3c2CCNC3)cc1`: the Ki in data set [1] came out at 753 nM.
For `Cc1ccc(-c2cn(Cc3ccccc3)c3c2CNCC3)cc1`, the result in the data set on Rattus norvegicus was Active. The concentration at 1 h in data set [4] was 3 µM; in data set [6], 27 µM. The compound further gave an Activity in data set [5] of 5 nM. Besides, the pKb in data set [3] came to 7.6. In addition, in data set [1], the Ki came to 35 nM.
With `CCN1CCc2c(c(-c3ccc(Cl)cc3)cn2Cc2ccccc2)C1`, the Ki in data set [1] turned out to be 250 nM.
Turning to `Clc1ccc(-c2cn(Cc3ccccc3)c3c2CNCC3)c(Cl)c1`, the Ki in data set [1] came to 2070 nM.
For the compound `CN1CCc2c(c(-c3ccc(Cl)cc3)cn2Cc2ccccc2)C1`, in data set [1], the Ki came to 36 nM.
Still for that read-out and setting: in the case of `Clc1ccccc1Cn1cc(-c2ccccc2)c2c1CCNC2` it was 2290 nM; in that of `Clc1ccc(-c2cn(Cc3ccccc3)c3c2CNCC3)cc1Cl`, 4470 nM; in that of `Clc1cccc(-c2cn(Cc3ccccc3)c3c2CNCC3)c1`, 10000 nM.
Consider `Clc1cccc(Cn2cc(-c3ccccc3)c3c2CCNC3)c1`, for which the Ki in data set [1] turned out to be 6600 nM.
Turning to `CC(C)N1CCc2c(c(-c3ccc(Cl)cc3)cn2Cc2ccccc2)C1`, the Ki in data set [1] was 370 nM.
On the same count and under the same terms, in the case of `FC(F)(F)Oc1ccc(-c2cn(Cc3ccccc3)c3c2CNCC3)cc1` it was 10000 nM; in that of `CC(C)(C)c1ccc(-c2cn(Cc3ccccc3)c3c2CNCC3)cc1`, 10000 nM; in that of `Fc1cccc(-c2cn(Cc3ccccc3)c3c2CNCC3)c1`, 2730 nM.
With `Clc1ccc(-c2cn(Cc3ccccc3)c3c2CNCC3)cc1`, the pKb in data set [3] was found to be 7.2. In data set [1], the Ki came to 107 nM.
In the case of `COc1ccc(-c2cn(Cc3ccccc3)c3c2CNCC3)cc1`, the Ki in data set [1] was found to be 290 nM.
For the compound `Oc1ccc(-c2cn(Cc3ccccc3)c3c2CNCC3)cc1`, the Ki in data set [1] is 10000 nM.
With `O=[N+]([O-])c1ccc(-c2cn(Cc3ccccc3)c3c2CNCC3)cc1`, in data set [1], the Ki stood at 450 nM.
For `Fc1ccc(-c2cn(Cc3ccccc3)c3c2CNCC3)cc1`, the Ki in data set [1] came out at 45 nM.
